{"source": "ChEMBL document CHEMBL4270554", "about": "“Discovery of the cancer cell selective dual acting anti-cancer agent (Z)-2-(1H-indol-3-yl)-3-(isoquinolin-5-yl)acrylonitrile (A131)” (Eur J Med Chem, 2018)", "key": {"BJ [1]": {"test_system": "BJ", "experiment": "Cell cycle arrest in human BJ cells assessed as accumulation at sub-G1 phase at 5 uM after 48 hrs", "format": "cell-based", "method_in_brief": "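Isogenic normal and fully transformed BJ fibroblasts (hTert, small t, shRNAs to p53 and pRb, H-RasV12-ER) exposed to 5 μM for 48 h. Percentage of cells in sub-G1 phase determined as a cell death measure.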"}, "[2]": {"experiment": "Antiproliferative activity against human SNU1750 cells after 72 hrs by MTT assay", "format": "functional", "method_in_brief": "(§1)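 Cells cultured at 37 °C, 5% CO₂ in medium with 10% FBS and penicillin/streptomycin, used within 12-20 passages. Seeded at 2.5×10^3 cells/well for 24 h, then compound added from DMSO stocks at 200-fold final concentration (final DMSO 0.5% v/v). After 72 h, 0.5 mg/mL MTT for 3 h, formazan dissolved in DMSO, A570 read. IC50 from sigmoidal fit; three independent determinations.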"}, "TAMH": {"test_system": "TAMH", "experiment": "Antiproliferative activity against mouse TAMH cells at 50 uM after 72 hrs by MTT assay", "format": "cell-based"}, "[3]": {"experiment": "Antiproliferative activity against human Ist1 cells after 72 hrs by MTT assay", "format": "functional", "method_in_brief": "as §1"}, "HCT-15 [4]": {"test_system": "HCT-15", "experiment": "Antiproliferative activity against human HCT15 cells after 72 hrs by MTT assay", "format": "functional", "details": "HCT-15, 72 h", "method_in_brief": "as §1"}, "MCF7": {"test_system": "MCF7", "experiment": "Antiproliferative activity against human MCF7 cells after 72 hrs by MTT assay", "format": "functional", "details": "MCF7, 72 h", "method_in_brief": "as §1"}, "DLD-1": {"test_system": "DLD-1", "experiment": "Antiproliferative activity against human DLD1 cells after 72 hrs by MTT assay", "format": "functional", "details": "DLD-1, 72 h", "method_in_brief": "as §1"}, "SNU1": {"test_system": "SNU1", "experiment": "Antiproliferative activity against human SNU1 cells after 72 hrs by MTT assay", "format": "functional", "details": "SNU1, 72 h", "method_in_brief": "as §1"}, "A549": {"test_system": "A549", "experiment": "Antiproliferative activity against human A549 cells after 72 hrs by MTT assay", "format": "functional", "details": "A549, 72 h", "method_in_brief": "as §1"}, "[5]": {"experiment": "Antiproliferative activity against human BJ cells after 72 hrs by MTT assay", "format": "cell-based", "method_in_brief": "as §1"}, "HeLa [6]": {"test_system": "HeLa", "experiment": "Inhibition of colony formation in human HeLa cells at 0.6 uM after 7 days by plate colony counting method relative to control", "format": "functional", "details": "168 h", "method_in_brief": "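Anchorage-independent growth: HeLa cells (1×10^4 per well) in 0.4% soft agar layered over 1% agar. Compound added at final 0.15, 0.3, 0.6, 1.25, 2.5 and 5 μM. HeLa colonies counted.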"}, "IM95": {"test_system": "IM95", "experiment": "Antiproliferative activity against human IM95 cells after 72 hrs by MTT assay", "format": "functional", "details": "IM95, 72 h", "method_in_brief": "as §1"}, "HeLa [7]": {"test_system": "HeLa", "experiment": "Induction of autophagy in human HeLa cells assessed as increase in LC3-2 to LC3-1 ratio at 2.5 uM after 6 hrs by immunoblot analysis relative to control", "format": "functional", "method_in_brief": "(§2)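 HeLa cells exposed 6 h to test agent (0.625–10 μM series) or chloroquine (1.25–100 μM series) vs DMSO; lysed in 1% Triton buffer (25 mM Tris pH 8.0, 150 mM NaCl, DTT, protease/phosphatase inhibitors), 14% SDS-PAGE, immunoblot with anti-LC3, anti-pH3(Ser10), β-actin loading. LC3-II/LC3-I band intensity ratio expressed relative to DMSO control.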"}, "NUGC-3": {"test_system": "NUGC-3", "experiment": "Antiproliferative activity against human NUGC3 cells after 72 hrs by MTT assay", "format": "functional", "details": "NUGC-3, 72 h", "method_in_brief": "as §1"}, "[8]": {"experiment": "Antiproliferative activity against human HEp-3 cells after 72 hrs by MTT assay", "format": "functional", "method_in_brief": "as §1"}, "Mus musculus": {"test_system": "Mus musculus", "experiment": "Toxicity in BALB/c athymic nu/nu mouse xenografted with human HCT15 cells assessed as effect on body weight at 20 mg/kg, ip bid administered 12 days", "format": "organism-based", "details": "in vivo, 288 h", "method_in_brief": "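Female BALB/c nu/nu mice aged 5–7 weeks, implanted subcutaneously in the flank with 5×10^6 HCT15 cells. At mean tumour 100–300 mm³, randomised into groups of 6. Given 20 mg/kg ip twice daily for 12 days, vehicle 10% DMSO/50% PEG400 in water pH 5.0.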"}, "HCT-15 [9]": {"test_system": "HCT-15", "experiment": "Antitumor activity against human HCT15 cells xenografted in BALB/c athymic nu/nu mouse assessed as tumor growth inhibition at 20 mg/kg, ip bid administered 12 days relative to control", "format": "functional", "details": "HCT-15, ip, 288 h, read-out: TGI", "method_in_brief": "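Female BALB/c nu/nu mice (5-7 weeks) given 5×10^6 HCT15 cells subcutaneously in flank. At 100–300 mm³, randomized into groups of 6. Dosed IP twice daily for 12 days at 20 mg/kg in 10% DMSO, 50% PEG400, deionized water pH 5.0, vs vehicle. Tumor volumes tracked; mean ± SEM, two-way ANOVA vs vehicle.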"}, "HeLa [10]": {"test_system": "HeLa", "experiment": "Induction of autophagy in human HeLa cells assessed as increase in LC3-2 to LC3-1 ratio at 10 uM after 6 hrs by immunoblot analysis relative to control", "format": "functional", "method_in_brief": "as §2"}, "HeLa [11]": {"test_system": "HeLa", "experiment": "Antiproliferative activity against human HeLa cells after 72 hrs by MTT assay", "format": "functional", "method_in_brief": "as §1"}, "[12]": {"experiment": "Antiproliferative activity against human NCC24 cells after 72 hrs by MTT assay", "format": "functional", "method_in_brief": "as §1"}, "SNU-449": {"test_system": "SNU-449", "experiment": "Antiproliferative activity against human SNU449 cells after 72 hrs by MTT assay", "format": "functional", "details": "SNU-449, 72 h", "method_in_brief": "as §1"}, "BJ [13]": {"test_system": "BJ", "experiment": "Antiproliferative activity against human BJ cells assessed as reduction in cell viability at 5 uM incubated for 2 days followed by compound washout measured after 11 days by cell counting method", "format": "cell-based", "details": "48 h", "method_in_brief": "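Normal BJ fibroblasts synchronized in G1 by 2-day serum starvation (0.1% FBS), released into 10% FBS medium and exposed to 5 μM for 2, 4 or 11 days. After 2 or 4 days drug removed and growth continued in fresh medium up to 11 days. Total cell numbers by automated counter; mean ± S.D., n>6.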"}, "HeLa [14]": {"test_system": "HeLa", "experiment": "Potency index, ratio of autophagy induction of test compound to chloroquine in human HeLa cells", "format": "functional"}, "hTERT-BJ": {"test_system": "hTERT-BJ", "experiment": "Induction of autophagy in human hTERT-BJ cells transformed with hTert, small t, shRNAs against p53 and pRb and H-RasV12-ER assessed as increase in LC3-2 to LC3-1 ratio at 5 uM after 24 hrs by immunoblot analysis relative to control", "format": "functional", "method_in_brief": "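Fully transformed BJ fibroblasts (hTert, small t, shRNAs to p53 and pRb, H-RasV12-ER) grown at 37 °C, 5% CO2 in 10% FBS medium; treated 24 h at 5 μM. Triton lysis, 14% SDS-PAGE, LC3 immunoblot; LC3-II/LC3-I band ratio relative to DMSO-treated control, under 2-fold induction deemed insignificant.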"}, "[15]": {"experiment": "Antiproliferative activity against human ARPE19 cells after 72 hrs by MTT assay", "format": "cell-based", "details": "ARPE-19 cells", "method_in_brief": "as §1"}, "[16]": {"experiment": "Half life in pooled male rat liver microsomes at 3 uM preincubated for 5 mins followed by NADPH addition measured after 45 mins by LC-MS/MS method", "format": "ADME, microsome", "method_in_brief": "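Pooled female or male rat liver microsomes (0.3 mg protein/mL) with 3 μM substrate in 0.1 M phosphate buffer pH 7.4, pre-incubated 5 min at 37 °C, started with 1 mM NADPH. Samples at 0-45 min quenched in cold acetonitrile with internal standard, analysed by LC-MS/MS. Triplicates; midazolam positive control, no-NADPH negative control.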"}, "[17]": {"experiment": "Antiproliferative activity against human AC10 cells at 50 uM after 72 hrs by MTT assay", "format": "cell-based"}}}
{"molecule": "N#C/C(=C\\c1cccc2cnccc12)c1c[nH]c2ccccc12", "values": [{"measurement": "Activity", "setting": "BJ [1]", "value": "Non-Toxic"}, {"measurement": "GI50", "setting": "[2]", "value": 0.7, "unit": "µM"}, {"measurement": "Activity", "setting": "TAMH", "value": 57.3, "unit": "%"}, {"measurement": "GI50", "setting": "[3]", "value": 2.2, "unit": "µM"}, {"measurement": "GI50", "setting": "HCT-15 [4]", "value": 0.5, "unit": "µM"}, {"measurement": "GI50", "setting": "MCF7", "value": 1.2, "unit": "µM"}, {"measurement": "GI50", "setting": "DLD-1", "value": 1.2, "unit": "µM"}, {"measurement": "GI50", "setting": "SNU1", "value": 0.9, "unit": "µM"}, {"measurement": "GI50", "setting": "A549", "value": 2, "unit": "µM"}, {"measurement": "GI50 at 72 h", "setting": "[5]", "value": 8.1, "unit": "µM"}, {"measurement": "inhibition at 0.6 µM", "setting": "HeLa [6]", "value": 50, "unit": "%"}, {"measurement": "GI50", "setting": "IM95", "value": 1, "unit": "µM"}, {"measurement": "fold change (FC)", "setting": "HeLa [7]", "value": 3}, {"measurement": "GI50", "setting": "NUGC-3", "value": 1, "unit": "µM"}, {"measurement": "GI50", "setting": "[8]", "value": 3.7, "unit": "µM"}, {"measurement": "Activity", "setting": "Mus musculus", "value": "Non-Toxic"}, {"measurement": "inhibition in vivo at 20 mg/kg", "setting": "HCT-15 [9]", "value": 74, "unit": "%"}, {"measurement": "fold change (FC)", "setting": "HeLa [10]", "value": 4.3}, {"measurement": "GI50", "setting": "HeLa [11]", "value": 1.4, "unit": "µM"}, {"measurement": "GI50", "setting": "[12]", "value": 1.2, "unit": "µM"}, {"measurement": "GI50", "setting": "SNU-449", "value": 2.3, "unit": "µM"}, {"measurement": "Activity", "setting": "BJ [13]", "value": "Non-Toxic"}, {"measurement": "Ratio", "setting": "HeLa [14]", "value": "4 - 10"}, {"measurement": "fold change (FC)", "setting": "hTERT-BJ", "value": 5}, {"measurement": "GI50 at 72 h", "setting": "[15]", "value": "> 10", "unit": "µM"}, {"measurement": "half-life at 3 µM", "setting": "[16]", "value": 7.7, "unit": "min"}, {"measurement": "Activity", "setting": "[17]", "value": 77.6, "unit": "%"}]}
